The text below walks through data of PubChem BioAssay.

Experiment [1] in a line: hit retest on RPL19A-GFP reporter strain – cell-based, S. cerevisiae, flow cytometry, cherry picks, mother/daughter gates, confirmation (AID 2270;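 active means GFP response below 50% of the DMSO control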). The note with it: 3 h, at 10 µM, stronger effect = lower value, 100 = same GFP as DMSO wells. For orientation: In flow cytometry, cells or beads pass a laser one at a time.
The nature of experiment [2]: yeast TOR pathway reporter LAP4-GFP change – cell-based, cherry picks, flow cytometry, mother/daughter gates, confirmation (AID 2271;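 active means GFP response above 150% of the DMSO control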;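 further: ratio of sample to DMSO plate mean so 100% equals DMSO level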). To be noted: S. cerevisiae LAP4-GFP strain, 3 h, at 10 µM, stronger effect = higher value, 100 means same as DMSO control. In short, it runs like this: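 Material: Alexa Fluor 633-labelled Saccharomyces cerevisiae GFP-fusion strain, single-plex | Amount: Yeast cells seeded at OD600 of 0.2 | Buffer or medium: SC growth medium | Schedule: 3 h exposure, 30 °C | Measured by: HT flow cytometry, GFP fluorescence channel | Evaluation: % GFP response vs DMSO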

The nature of experiment [3]: TOR pathway reporter MEP2-GFP, retest of hits – S. cerevisiae, flow cytometry GFP, cherry picks, confirmation (AID 2272;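 active means GFP response above 150% of the DMSO control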;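 further: ratio of well signal to plate DMSO mean so 100% equals DMSO level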). To be noted: S. cerevisiae MEP2-GFP strain, 3 h, at 10 µM, stronger effect = higher value.
Experiment [4] can be described thus: yeast AGP1-GFP fluorescence change, single-dose – cell-based, flow cytometry, S. cerevisiae, cherry picks, confirmation (AID 2273).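 Further: median GFP channel fluorescence over the whole cell population gate.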 To be noted: S. cerevisiae AGP1-GFP strain, 3 h, at 10 µM.
Experiment [5] can be described thus: TOR pathway CIT2 reporter hit retest – S. cerevisiae, GFP fusion, cherry picks, mother/daughter gates, confirmation (AID 2274). The note with it: S. cerevisiae CIT2-GFP strain, flow cytometry, 3 h, at 10 µM, stronger effect = higher value.
The mark [6] stands for this setting: measured here: daughter cell gate.
Where [7] appears, read: measured here: mother cell gate.
The mark [8] stands for this setting: measured here: daughter cell gate response.
Where [9] appears, read: measured here: mother cell gate response.

SMILES strings stand for the structures. Calls of active or inactive are those of the source.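 How the source made its calls, unless noted: active means GFP response above 150% of the DMSO level; inconclusive means fewer than 70 events counted for a yeast strain; inactive means the rest.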

Regarding `Cc1ccc(CC2CC(=O)N(Cc3ccco3)C2=O)cc1` (stereo not drawn), the GFP response vs DMSO was 102% (inactive) in experiment [1], 101% in experiment [1] (setting [6]), 101% in experiment [1] (setting [7]) and 95.7% (inactive) in experiment [3]. In addition, the results for the GFP response relative to DMSO in experiment [2], in experiment [2] (setting [8]) and in experiment [2] (setting [9]) were 93.8% (inactive), 97.2% and 94.2%, respectively. In addition, the GFP response, % of DMSO was 99.2% (inactive) in experiment [4], 107% (inactive) in experiment [5], 105% in experiment [5] (setting [6]) and 109% in experiment [5] (setting [7]).

Take `Cc1ccc(C(=O)N/C(=C/c2ccco2)C(=O)N2CCOCC2)cc1`: the GFP response vs DMSO in experiment [1] is 103% (inactive); in experiment [1] (setting [6]), 100%; in experiment [1] (setting [7]), 104%; in experiment [3] it was 101% (inactive). The GFP response relative to DMSO in experiment [2] is 105% (inactive); in experiment [2] (setting [8]) it was 106%; in experiment [2] (setting [9]), 104%. The GFP response, % of DMSO in experiment [4] was 102% (inactive); in experiment [5], 95.9% (inactive); in experiment [5] (setting [6]) it was 97.4%; in experiment [5] (setting [7]), 95.6%.

On to `COC(=O)Cc1ccc(OCc2ccc(Cl)nc2)cc1`, for which the GFP response vs DMSO is 97.8% (inactive) in experiment [1], 97.5% in experiment [1] (setting [6]), 98.6% in experiment [1] (setting [7]) and 97.5% (inactive) in experiment [3]. Also, the GFP response relative to DMSO in experiment [2] is 107% (inactive); in experiment [2] (setting [8]), 107%; in experiment [2] (setting [9]) it was 106%. The GFP response, % of DMSO in experiment [4] is 101% (inactive); in experiment [5], 95% (inactive); in experiment [5] (setting [6]) it was 94.6%; in experiment [5] (setting [7]), 94.5%.

For the compound `O=C1c2ccccc2C(=O)c2c([N+](=O)[O-])ccc(O)c21`, the GFP response vs DMSO in experiment [1] was 82.2% (inactive); in experiment [1] (setting [6]), 91.2%; in experiment [1] (setting [7]) it was 74.2%; in experiment [3], 110% (inactive). For the same compound, the GFP response relative to DMSO in experiment [2] was 122% (inactive); in experiment [2] (setting [8]) it was 114%; in experiment [2] (setting [9]) it was 124%. Further, the GFP response, % of DMSO is 106% (inactive) in experiment [4], 92.2% (inactive) in experiment [5], 93.7% in experiment [5] (setting [6]) and 82.8% in experiment [5] (setting [7]).

Consider `CN1Cc2sc(NC(=S)NC(=O)c3ccccc3)c(C#N)c2CC1(C)C`, for which the GFP response vs DMSO in experiment [1] is 99.5% (inactive); in experiment [1] (setting [6]), 99.8%; in experiment [1] (setting [7]), 100%; in experiment [3], 133% (inactive). The figures for the GFP response relative to DMSO in experiment [2], in experiment [2] (setting [8]) and in experiment [2] (setting [9]) were 109% (inactive), 104% and 111%, respectively. Further, the GFP response, % of DMSO is 106% (inactive) in experiment [4], 109% (inactive) in experiment [5], 109% in experiment [5] (setting [6]) and 110% in experiment [5] (setting [7]).

On to `CS(=O)(=O)N1N=C(c2ccc(Br)cc2)CC1c1ccc2c(c1)OCO2` (stereo not drawn), for which the GFP response vs DMSO in experiment [1] was 102% (inactive); in experiment [1] (setting [6]), 101%; in experiment [1] (setting [7]) it was 102%; in experiment [3] it was 114% (inactive). Moreover, the GFP response relative to DMSO is 105% (inactive) in experiment [2], 104% in experiment [2] (setting [8]) and 104% in experiment [2] (setting [9]). Moreover, the GFP response, % of DMSO in experiment [4] is 99.3% (inactive); in experiment [5], 109% (inactive); in experiment [5] (setting [6]), 111%; in experiment [5] (setting [7]) it was 107%.

On to `CN1c2ccsc2/C(=N/Nc2ccc(F)cc2)CS1(=O)=O`, for which the GFP response vs DMSO in experiment [1] was 99.2% (inactive); in experiment [1] (setting [6]) it was 99.6%; in experiment [1] (setting [7]), 99%; in experiment [3] it was 114% (inactive). The GFP response relative to DMSO in experiment [2] is 134% (inactive); in experiment [2] (setting [8]) it was 130%; in experiment [2] (setting [9]) it was 134%. Also, the GFP response, % of DMSO in experiment [4] was 103% (inactive); in experiment [5], 109% (inactive); in experiment [5] (setting [6]), 108%; in experiment [5] (setting [7]), 109%.

On to `NC(=O)COc1ccc(C(=O)/C=C2/C(=O)Nc3ccccc32)cc1`, for which the GFP response vs DMSO in experiment [1] was 94% (inactive); in experiment [1] (setting [6]), 93.4%; in experiment [1] (setting [7]), 81%; in experiment [3], 94.1% (inactive). Also, the GFP response relative to DMSO in experiment [2] is 95.4% (inactive); in experiment [2] (setting [8]), 91.2%; in experiment [2] (setting [9]), 96.1%. Besides, the GFP response, % of DMSO in experiment [4] was 107% (inactive); in experiment [5], 101% (inactive); in experiment [5] (setting [6]), 103%; in experiment [5] (setting [7]), 101%.

In the case of `Cc1c(C)c2ccc(OCC(=O)NCCCn3ccnc3)cc2oc1=O`, the GFP response vs DMSO in experiment [1] was 97.8% (inactive); in experiment [1] (setting [6]) it was 97.4%; in experiment [1] (setting [7]) it was 98.5%; in experiment [3], 105% (inactive). Also, the GFP response relative to DMSO in experiment [2] is 96.7% (inactive); in experiment [2] (setting [8]), 96%; in experiment [2] (setting [9]), 96.1%. For the same compound, the GFP response, % of DMSO in experiment [4] was 97.6% (inactive); in experiment [5], 101% (inactive); in experiment [5] (setting [6]), 101%; in experiment [5] (setting [7]) it was 101%.

On to `C/C(=N\NC(=O)c1ccc(Cl)c(Cl)c1)c1cccc(NC(=O)C(C)C)c1`, for which the GFP response vs DMSO in experiment [1] was 99.9% (inactive); in experiment [1] (setting [6]), 99.8%; in experiment [1] (setting [7]), 101%; in experiment [3], 99.5% (inactive). In addition, the values for the GFP response relative to DMSO in experiment [2], in experiment [2] (setting [8]) and in experiment [2] (setting [9]) were 94.2% (inactive), 93.6% and 94.6%, respectively. Moreover, the GFP response, % of DMSO in experiment [4] is 96% (inactive); in experiment [5], 99.3% (inactive); in experiment [5] (setting [6]) it was 100%; in experiment [5] (setting [7]) it was 96.8%.

`Cc1ccc(/C=N/Nc2ncc(Cl)cc2Cl)s1`: the GFP response vs DMSO in experiment [1] is 86.7% (inactive); in experiment [1] (setting [6]), 62.7%; in experiment [1] (setting [7]), 78.2%; in experiment [3], 115% (inactive). Moreover, the GFP response relative to DMSO in experiment [2] was 331% (active); in experiment [2] (setting [8]), 202%; in experiment [2] (setting [9]), 317%. Besides, the GFP response, % of DMSO in experiment [4] was 81.8% (inactive); in experiment [5], 107% (inactive); in experiment [5] (setting [6]), 95.4%; in experiment [5] (setting [7]) it was 98.5%.

In the case of `Cc1ccc(N2CCN(C(=O)c3ccccc3)CC2)c(C)c1`, the GFP response vs DMSO in experiment [1] was 99% (inactive); in experiment [1] (setting [6]) it was 99.4%; in experiment [1] (setting [7]) it was 99.5%; in experiment [3], 98.3% (inactive). Besides, the figures for the GFP response relative to DMSO in experiment [2], in experiment [2] (setting [8]) and in experiment [2] (setting [9]) were 95.4% (inactive), 94.4% and 94%, respectively. The GFP response, % of DMSO in experiment [4] was 94.3% (inactive); in experiment [5], 107% (inactive); in experiment [5] (setting [6]) it was 106%; in experiment [5] (setting [7]), 106%.

For `COc1ccc(C2=NN(S(C)(=O)=O)C(c3ccc4nccnc4c3)C2)cc1` (stereo not drawn), the GFP response vs DMSO is 101% (inactive) in experiment [1], 99.8% in experiment [1] (setting [6]), 102% in experiment [1] (setting [7]) and 102% (inactive) in experiment [3]. Further, the GFP response relative to DMSO in experiment [2] was 99.8% (inactive); in experiment [2] (setting [8]), 103%; in experiment [2] (setting [9]) it was 103%. Also, the GFP response, % of DMSO is 97.6% (inactive) in experiment [4], 92.6% (inactive) in experiment [5], 93.2% in experiment [5] (setting [6]) and 91.2% in experiment [5] (setting [7]).
